Experimental data as given in ChEMBL document CHEMBL2331168, “Anticonvulsant evaluation of aminoalkanol derivatives of 2- and 4-methylxanthone” (Bioorg Med Chem, 2013).
The source made the active and inactive calls.

How the values were obtained:
Mus musculus [1] = test: Anticonvulsant activity in albino mouse assessed as protection against subcutaneous pentetrazole-induced seizures at 30 mg/kg, ip after 0.5 hrs; assay type: functional, organism-based; design: dose 30 mg/kg
Outline: (§1)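 Male albino mice (Carworth Farms No. 1) received compound ip in 0.5% methylcellulose, then pentetrazole 85 mg/kg sc in 0.9% NaCl at 0.5 or 4 h. Mice were watched for at least 30 min. Protection meant no threshold seizure, defined as a single clonic spasm lasting at least 5 s. Scored as protected/tested.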

Mus musculus [2] = test: Anticonvulsant activity in albino mouse assessed as protection against subcutaneous pentetrazole-induced seizures at 30 mg/kg, ip after 4 hrs; assay type: functional, organism-based; design: dose 30 mg/kg; outline: as §1
Mus musculus [3] = test: Anticonvulsant activity in albino mouse assessed as protection against maximal electroshock-induced seizures at 30 mg/kg, ip after 0.5 hrs; assay type: functional, organism-based; design: dose 30 mg/kg
Outline: (§2)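 Male albino mice (Carworth Farms No. 1) were given the compound ip as a suspension in 0.5% methylcellulose at 3–300 mg/kg. MES testing was at 0.5 and 4 h, sometimes also at 0.25 and 1 h. Current was 60 Hz, 50 mA, 0.2 s via corneal electrodes, with saline eye drops. Protection meant no hindlimb tonic extension, scored as protected/tested.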

Mus musculus [4] = test: Anticonvulsant activity in albino mouse assessed as protection against subcutaneous pentetrazole-induced seizures at 100 mg/kg, ip after 4 hrs; assay type: functional, organism-based; design: dose 100 mg/kg; outline: as §1
Mus musculus [5] = test: Anticonvulsant activity in albino mouse assessed as protection against maximal electroshock-induced seizures at 100 mg/kg, ip after 0.5 hrs; assay type: functional, organism-based; design: dose 100 mg/kg; outline: as §2
Mus musculus [6] = test: Neurotoxicity in albino mouse assessed as minimal motor impairment at 100 mg/kg, ip after 0.5 hrs by rotorod test; assay type: toxicity, organism-based; design: dose 100 mg/kg, route intraperitoneal; settings: in vivo
Outline: (§3)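 Male albino mice (Carworth Farms No. 1) were dosed ip with suspensions in 0.5% methylcellulose and put on a 1 in. knurled rod rotating at 6 rpm at set times after dosing. Neurotoxicity meant failure to stay on the rod for at least 1 min in each of three trials. Scored as impaired/tested.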

Mus musculus [7] = test: Neurotoxicity in albino mouse assessed as minimal motor impairment at 30 mg/kg, ip after 0.5 hrs by rotorod test; assay type: toxicity, organism-based; design: dose 30 mg/kg, route intraperitoneal; settings: in vivo; outline: as §3
Mus musculus [8] = test: Anticonvulsant activity in albino mouse assessed as protection against subcutaneous pentetrazole-induced seizures at 100 mg/kg, ip after 0.5 hrs; assay type: functional, organism-based; design: dose 100 mg/kg; outline: as §1
Mus musculus [9] = test: Anticonvulsant activity in albino mouse assessed as protection against maximal electroshock-induced seizures at 30 mg/kg, ip after 4 hrs; assay type: functional, organism-based; design: dose 30 mg/kg; outline: as §2
Mus musculus [10] = test: Neurotoxicity in albino mouse assessed as minimal motor impairment at 300 mg/kg, ip after 0.5 hrs by rotorod test; assay type: toxicity, organism-based; design: dose 300 mg/kg, route intraperitoneal; settings: in vivo; outline: as §3
Mus musculus [11] = test: Neurotoxicity in albino mouse assessed as minimal motor impairment at 30 mg/kg, ip after 4 hrs by rotorod test; assay type: toxicity, organism-based; design: dose 30 mg/kg, route intraperitoneal; settings: in vivo; outline: as §3
Mus musculus [12] = test: Anticonvulsant activity in albino mouse assessed as protection against maximal electroshock-induced seizures at 300 mg/kg, ip after 0.5 hrs; assay type: functional, organism-based; design: dose 300 mg/kg; outline: as §2
Rattus norvegicus [13] = test: Neurotoxicity in Sprague-Dawley rat assessed as minimal motor impairment at 30 mg/kg, po after 1 hr by rotorod test; settings: in vivo
Rattus norvegicus [14] = test: Neurotoxicity in Sprague-Dawley rat assessed as minimal motor impairment at 30 mg/kg, po after 2 hrs by rotorod test; settings: in vivo
Mus musculus [15] = test: Anticonvulsant activity in albino mouse assessed as protection against maximal electroshock-induced seizures at 100 mg/kg, ip after 4 hrs; assay type: functional, organism-based; design: dose 100 mg/kg; outline: as §2
Rattus norvegicus [16] = test: Neurotoxicity in Sprague-Dawley rat assessed as minimal motor impairment at 30 mg/kg, po after 4 hrs by rotorod test; settings: in vivo
Rattus norvegicus [17] = test: Neurotoxicity in Sprague-Dawley rat assessed as minimal motor impairment at 30 mg/kg, po after 0.5 hrs by rotorod test; settings: in vivo
Mus musculus [18] = test: Neurotoxicity in albino mouse assessed as minimal motor impairment at 100 mg/kg, ip after 4 hrs by rotorod test; assay type: toxicity, organism-based; design: dose 100 mg/kg, route intraperitoneal; settings: in vivo; outline: as §3
Mus musculus [19] = test: Anticonvulsant activity in albino mouse assessed as protection against maximal electroshock-induced seizures at 300 mg/kg, ip after 4 hrs; assay type: functional, organism-based; design: dose 300 mg/kg; outline: as §2
Mus musculus [20] = test: Anticonvulsant activity in albino mouse assessed as protection against subcutaneous pentetrazole-induced seizures at 300 mg/kg, ip after 4 hrs; assay type: functional, organism-based; design: dose 300 mg/kg; outline: as §1
Mus musculus [21] = test: Neurotoxicity in albino mouse assessed as minimal motor impairment at 300 mg/kg, ip after 4 hrs by rotorod test; assay type: toxicity, organism-based; design: dose 300 mg/kg, route intraperitoneal; settings: in vivo; outline: as §3
Mus musculus [22] = test: Anticonvulsant activity in albino mouse assessed as protection against subcutaneous pentetrazole-induced seizures at 300 mg/kg, ip after 0.5 hrs; assay type: functional, organism-based; design: dose 300 mg/kg; outline: as §1
Rattus norvegicus [23] = test: Neurotoxicity in Sprague-Dawley rat assessed as minimal motor impairment at 30 mg/kg, po after 0.25 hrs by rotorod test; settings: in vivo
Rattus norvegicus [24] = test: Anticonvulsant activity in Sprague-Dawley rat assessed as protection against maximal electroshock-induced seizures at 30 mg/kg, po after 0.5 hrs; assay type: functional, organism-based; design: dose 30 mg/kg
Outline: (§4)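 Male Sprague-Dawley rats dosed orally at 30 mg/kg and tested at 0.25, 0.5, 1, 2 and 4 h. Seizures were induced by 60 Hz alternating current at 150 mA for 0.2 s through corneal electrodes, after a drop of 0.9% NaCl in each eye. Protection meant abolition of hindlimb tonic extension. Reported as protected/tested, usually 4 rats per time point.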

Rattus norvegicus [25] = test: Anticonvulsant activity in Sprague-Dawley rat assessed as protection against maximal electroshock-induced seizures at 30 mg/kg, po after 4 hrs; assay type: functional, organism-based; design: dose 30 mg/kg; outline: as §4
Rattus norvegicus [26] = test: Anticonvulsant activity in Sprague-Dawley rat assessed as protection against maximal electroshock-induced seizures at 30 mg/kg, po after 0.25 hrs; assay type: functional, organism-based; design: dose 30 mg/kg; outline: as §4
Rattus norvegicus [27] = test: Anticonvulsant activity in Sprague-Dawley rat assessed as protection against maximal electroshock-induced seizures at 30 mg/kg, po after 2 hrs; assay type: functional, organism-based; design: dose 30 mg/kg; outline: as §4

| Structure (SMILES) | Activity (Mus musculus [1]) | Activity (Mus musculus [2]) | Activity (Mus musculus [3]) | Activity (Mus musculus [4]) | Activity (Mus musculus [6]) | Activity (Mus musculus [7]) | Activity (Mus musculus [8]) | Activity (Mus musculus [9]) | Activity (Mus musculus [10]) | Activity (Mus musculus [11]) | Activity (Mus musculus [12]) | Activity (Rattus norvegicus [13]) | Activity (Rattus norvegicus [14]) | Activity (Rattus norvegicus [16]) | Activity (Rattus norvegicus [17]) | Activity (Mus musculus [18]) | Activity (Mus musculus [19]) | Activity (Mus musculus [20]) | Activity (Mus musculus [22]) | Activity (Rattus norvegicus [23]) | further results |
| --- | --- | --- | --- | --- | --- | --- | --- | --- | --- | --- | --- | --- | --- | --- | --- | --- | --- | --- | --- | --- | --- |
| COc1ccc2c(=O)c3cccc(CNCC(C)O)c3oc2c1 (racemic) | inactive | inactive | inactive | inactive | Toxic | Non-toxic | inactive | inactive | Toxic | Non-toxic |  |  |  |  |  |  |  |  |  |  | Activity (Mus musculus [5]): Active |
| CC[C@H](CO)NCc1cccc2c(=O)c3ccc(OC)cc3oc12 | inactive | inactive | inactive | inactive | Non-toxic | Non-toxic | inactive | inactive | Toxic | Non-toxic | Active | Non-toxic | Non-toxic | Non-toxic | Non-toxic | Non-toxic | Active | inactive | inactive | Non-toxic | Activity (Mus musculus [15]): inactive; Activity (Mus musculus [21]): Non-toxic; Activity (Rattus norvegicus [24]): inactive |
| CC[C@@H](CO)NCc1cccc2c(=O)c3ccc(OC)cc3oc12 | inactive | inactive | inactive | inactive |  |  | inactive | inactive | Toxic | Non-toxic | Active | Non-toxic | Non-toxic | Non-toxic | Non-toxic |  | Active | inactive | inactive | Non-toxic | Activity (Rattus norvegicus [25]): inactive; Activity (Rattus norvegicus [26]): inactive |
| CC(CO)NCc1ccc2oc3ccc(Cl)cc3c(=O)c2c1 (racemic) | inactive | inactive | inactive | inactive | Non-toxic | Non-toxic | inactive | inactive | Non-toxic | Non-toxic | inactive | Non-toxic | Non-toxic | Non-toxic | Non-toxic | Non-toxic | Active | inactive | inactive | Non-toxic | Activity (Mus musculus [5]): inactive; Activity (Mus musculus [21]): Non-toxic; Activity (Rattus norvegicus [27]): inactive; Activity (Rattus norvegicus [26]): inactive; Activity (Rattus norvegicus [24]): inactive |
| C[C@H](CO)NCc1ccc2oc3ccc(Cl)cc3c(=O)c2c1 | inactive | inactive | inactive | inactive | Non-toxic | Non-toxic | inactive | inactive |  | Non-toxic | Active | Non-toxic | Non-toxic | Non-toxic | Non-toxic | Non-toxic | Active | inactive | inactive | Non-toxic | Activity (Mus musculus [15]): inactive; Activity (Mus musculus [21]): Non-toxic; Activity (Rattus norvegicus [27]): inactive; Activity (Rattus norvegicus [24]): inactive |
| COc1ccc2c(=O)c3cccc(CNC(C)(C)CO)c3oc2c1 | inactive | inactive | inactive | inactive | Toxic | Non-toxic | inactive | inactive | Toxic | Non-toxic |  | Non-toxic | Non-toxic | Non-toxic | Non-toxic | Non-toxic |  |  |  | Non-toxic | Activity (Mus musculus [15]): inactive; Activity (Mus musculus [5]): Active; Activity (Rattus norvegicus [27]): inactive; Activity (Rattus norvegicus [26]): inactive |
